Activity and MIC data for 13 compounds are collected here from ChEMBL document CHEMBL1151172, “Further labdane and kaurane diterpenoids and other constituents from Plectranthus fruticosus” (2004).

≈ marks a conversion by molar mass, not a printed value. Calls of active or inactive are those of the source. The rule behind the calls is not given here.

By MIC is commonly meant the least concentration at which growth counts as inhibited.

For test [1], the system named is Pseudomonas aeruginosa. Description: Antimicrobial activity against Pseudomonas aeruginosa ATCC 27853 by serial broth microdilution method. It counts as functional, organism-based. The procedure, abridged:
(§1)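 MIC by NCCLS serial broth microdilution in Mueller-Hinton broth. Compounds dissolved in DMSO and tested at graded concentrations from 250 to 7.8 µg/mL. A solvent blank was included.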

For test [2], the system named is Escherichia coli. Description: Antimicrobial activity against Escherichia coli ATCC 25922 by serial broth microdilution method. The test is classed as functional. The procedure, abridged:
as §1
For orientation: Broth dilution looks for growth in wells or tubes with falling amounts of substance.

For test [3], the system named is Candida albicans. Description: Antimicrobial activity against Candida albicans CIP 3153A by serial broth microdilution method. The test is classed as functional, organism-based. The procedure, abridged:
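Yeast MIC by serial broth microdilution following NCCLS, using YMA medium. Compounds were dissolved in DMSO and tested over graded concentrations from 250 to 7.8 µg/mL, with a solvent blank.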

The test system of test [4] is Staphylococcus aureus. Description: Antimicrobial activity against Staphylococcus aureus ATCC 25923 by serial broth microdilution method. It counts as functional. The procedure, abridged: as §1

`CC(=O)O[C@H]1C[C@@H]2[C@@]3(C=C(C=O)[C@H]1C3)CC[C@H]1[C@@]2(C)CCC[C@@]1(C)C(=O)O`: the result in test [1], in test [2] and in test [3] was inactive.
As to `C=C1C[C@]23C[C@H]1[C@@H](OC(C)=O)C[C@H]2[C@]1(C)CCC[C@@](C)(C(=O)O)[C@H]1C[C@H]3O`, the result in test [1], in test [2] and in test [3] was inactive.
On to `C=C1CC[C@@H]2[C@H]([C@H]3[C@H]1CC[C@@]3(O)CO)C2(C)C`, for which the result in test [1], in test [2] and in test [3] was inactive.
As for `C=C1[C@H]2C[C@@]3(CC[C@H]4[C@@](C)(CCC[C@@]4(C)C(=O)O)[C@@H]3C[C@@H]2OC(C)=O)[C@H]1O`, the outcome in test [1], in test [2] and in test [3] was inactive.
Take `C=C1C[C@@]23CC[C@H]4[C@@](C)(CCC[C@@]4(C)C(=O)OC)[C@@H]2C[C@H](O)[C@@H]1C3`: the result in test [1], in test [2] and in test [3] was inactive.
For the compound `C[C@@]12CCC[C@@](C)(C(=O)O)[C@H]1C[C@@H](O)[C@@]13C[C@@H](CC[C@@H]21)[C@]1(C)O[C@@H]13`, the result in test [1], in test [2] and in test [3] was inactive.
On to `C=C1[C@H]2C[C@@]3(CC[C@H]4[C@@](C)(CCC[C@@]4(C)C(=O)OC)[C@@H]3C[C@@H]2OC(C)=O)[C@H]1O`, for which the outcome in test [1], in test [2] and in test [3] was inactive.
With `NC[C@H]1O[C@H](O[C@H]2[C@H](O)[C@@H](O[C@H]3O[C@H](CO)[C@@H](O)[C@H](N)[C@H]3O)[C@H](N)C[C@@H]2N)[C@H](O)[C@@H](O)[C@@H]1O` [KANAMYCIN], the minimum inhibitory concentration (MIC) in test [2] and in test [4] was less than 7.8 µg/mL each time.
For `COC(=O)[C@]1(C)CCC[C@@]2(C)[C@@H]3C[C@H](OC(C)=O)[C@@H]4C[C@]3(C=C4C=O)CC[C@@H]21`, the outcome in test [1], in test [2] and in test [3] was inactive. Further, the lowest concentration to inhibit growth in test [4] (MIC) was 62.5 µg/mL (≈ 161 µM).
As for `COC(=O)[C@]1(C)CCC[C@@]2(C)[C@@H]3C[C@H](OC(C)=O)[C@@H]4C[C@]3(C=C4C)[C@H](O)C[C@@H]21`, the result in test [1], in test [2] and in test [3] was inactive.
With `C=C/C(C)=C\C[C@@H]1C(=C)CC[C@@H]2C(C)(C)[C@H](O)[C@@H](O)C[C@@]12C`, the outcome in test [1], in test [2] and in test [3] was inactive.
`CC1=C[C@]23C[C@H]1CC[C@H]2[C@]1(C)CCC[C@@](C)(C(=O)O)[C@H]1C[C@H]3O`: the outcome in test [1], in test [2] and in test [3] was inactive.
`COC(=O)[C@]1(C)CCC[C@@]2(C)[C@@H]3C[C@H](OC(C)=O)[C@@H]4C[C@@]3(CC[C@@H]21)[C@H]1O[C@]14C`: the result in test [1], in test [2] and in test [3] was inactive.
